Measured values from ChEMBL document CHEMBL1145787, “Synthesis and structure-activity relationship of N-substituted 4-arylsulfonylpiperidine-4-hydroxamic acids as novel, orally active matrix metalloproteinase inhibitors for the treatment of osteoarthritis” (J Med Chem, 2003).

Tests used:
[1] = molecular target: T1, Disintegrin and metalloproteinase domain-containing protein 17 (Homo sapiens, UniProt P78536); assay: Inhibition of Tumor necrosis factor alpha converting enzyme (TACE) at 10 uM
How it was run: (§1)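 Dose–response curves were not generated when inhibition was below 60% at 10 μM.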

[2] = In vivo inhibitory activity against Matrix metalloprotease enzyme by dialysis implant assay, value is relative to activity of CGS-27023 (76+/-3) at 25 mg/kg. po; type: functional
[3] = molecular target: T2, Interstitial collagenase (Homo sapiens) (UniProt P03956); assay: Inhibition of Matrix metalloprotease-1 at 10 uM; how it was run: as §1
T2 sequence (whole entry): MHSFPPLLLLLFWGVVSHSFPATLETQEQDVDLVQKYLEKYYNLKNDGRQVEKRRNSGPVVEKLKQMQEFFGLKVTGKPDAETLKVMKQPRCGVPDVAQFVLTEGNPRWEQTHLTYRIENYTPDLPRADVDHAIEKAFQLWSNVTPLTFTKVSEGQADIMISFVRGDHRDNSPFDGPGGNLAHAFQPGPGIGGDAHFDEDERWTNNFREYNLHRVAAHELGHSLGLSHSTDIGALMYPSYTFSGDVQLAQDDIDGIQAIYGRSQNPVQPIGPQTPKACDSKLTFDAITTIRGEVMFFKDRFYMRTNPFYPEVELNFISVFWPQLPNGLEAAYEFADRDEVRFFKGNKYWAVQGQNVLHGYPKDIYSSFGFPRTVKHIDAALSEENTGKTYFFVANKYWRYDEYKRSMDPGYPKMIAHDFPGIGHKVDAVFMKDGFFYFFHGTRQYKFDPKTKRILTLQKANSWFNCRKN

[4] = In vivo inhibitory activity against Matrix metalloprotease enzyme by dialysis implant assay, value are relative to activity of CGS-27023 (64+/-3) at 25 mg/kg. po; type: functional
[5] = molecular target: Matrix metalloproteinase-9 (Homo sapiens, UniProt P14780); assay: In vitro inhibitory activity against matrix metalloprotease-9.
Collagenase 3 = Collagenase 3 (Homo sapiens, UniProt P45452)
[6] = In vivo inhibitory activity against Matrix metalloprotease enzyme by dialysis implant assay, value is relative to activity of CGS-27023 (60+/-3) at 25 mg/kg. po; type: functional
[7] = In vivo inhibitory activity against Matrix metalloprotease enzyme by dialysis implant assay, value are relative to activity of CGS-27023 (67+/-3) at 25 mg/kg. po; type: functional
[8] = In vivo inhibitory activity against Matrix metalloprotease enzyme by dialysis implant assay, value is relative to activity of CGS-27023 (54+/-2) at 25 mg/kg. po; type: functional
Interstitial collagenase = molecular target: T3, Interstitial collagenase (Homo sapiens, UniProt P03956); assay: In vitro inhibitory activity against matrix metalloprotease-1
T3 sequence (P03956 whole entry): T2 sequence (whole entry)

[9] = molecular target: T1, Disintegrin and metalloproteinase domain-containing protein 17; assay: In vitro inhibitory activity against tumor necrosis factor alpha converting enzyme (TACE).
Oryctolagus cuniculus = assay: Effect of compound on cartilage in surgically induced osteoarthritis (OA) model in rabbit at 25 mg/kg; type: functional
How it was run: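 Rabbits had anterior cruciate ligament transection plus meniscectomy in one knee, with sham surgery on the contralateral knee. From day 10 after surgery, groups of 12 were dosed once daily by oral gavage with vehicle, test compound or the RS-130830 reference for 4 weeks. Knee joints were then collected and scored for gross pathological changes by blinded investigators.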

Rattus norvegicus = assay: In vivo inhibition of by Matrix metalloprotease enzyme Sponge-wrapped cartilage assay at 5 mg/kg. po. bid; type: functional
[10] = In vivo inhibitory activity against Matrix metalloprotease enzyme by dialysis implant assay, value is relative to activity of CGS-27023 (68+/5-) at 25 mg/kg. po; type: functional
[11] = In vivo inhibitory activity against Matrix metalloprotease enzyme by dialysis implant assay, value is relative to activity of CGS-27023 (51+/-3) at 25 mg/kg. po; type: functional
[12] = In vivo inhibition of Matrix metalloprotease enzyme by Sponge-wrapped cartilage assay, value is relative to activity of RS-130830 (27+/-3) at 10 mg/kg. po. bid; type: functional
[13] = In vivo inhibitory activity against Matrix metalloprotease enzyme by dialysis implant assay, value is relative to activity of CGS-27023 (64+/-2) at 25 mg/kg. po; type: functional
[14] = In vivo inhibitory activity against Matrix metalloprotease enzyme by dialysis implant assay, value is relative to activity of CGS-27023 (42+/-2) at 25 mg/kg. po; type: functional
[15] = In vivo inhibition of Matrix metalloprotease enzyme by Sponge-wrapped cartilage assay, value is relative to activity of CGS-27023 (39+/-3) at 25 mg/kg. po. bid; type: functional
[16] = In vivo inhibitory activity against Matrix metalloprotease enzyme by dialysis implant assay, value is relative to activity of CGS-27023 (61+/-3) at 25 mg/kg. po; type: functional
[17] = In vivo inhibition of Matrix metalloprotease enzyme by Sponge-wrapped cartilage assay, value is relative to activity of RS-130830 (23+/-3) at 10 mg/kg. po. bid; type: functional
[18] = In vivo inhibition of Matrix metalloprotease enzyme by Sponge-wrapped cartilage assay, value are relative to activity of RS-130830 (27+/-3) at 10 mg/kg. po. bid; type: functional
[19] = In vivo inhibition of Matrix metalloprotease enzyme by Sponge-wrapped cartilage assay, value are relative to activity of CGS-27023 (33+/-2) at 25 mg/kg. po. bid; type: functional
[20] = In vivo inhibition of Matrix metalloprotease enzyme by Sponge-wrapped cartilage assay, value is relative to activity of RS-130830 (40+/-3) at 10 mg/kg. po. bid; type: functional
[21] = In vivo inhibition of Matrix metalloprotease enzyme by Sponge-wrapped cartilage assay, compared to activity of RS-130830 (20+/-2) at 5 mg/kg. po. bid; type: functional
[22] = In vivo inhibitory activity against Matrix metalloprotease enzyme by dialysis implant assay, value is relative to activity of CGS-27023 (75+/-2) at 25 mg/kg. po; type: functional
[23] = In vivo inhibition of Matrix metalloprotease enzyme by Sponge-wrapped cartilage assay, compared to activity of RS-130830 (inactive) at 5 mg/kg. po. qd; type: functional
[24] = In vivo inhibitory activity against Matrix metalloprotease enzyme by dialysis implant assay, value is relative to activity of CGS-27023 (60+/-2) at 25 mg/kg. po; type: functional
[25] = In vivo inhibitory activity against Matrix metalloprotease enzyme by dialysis implant assay, value is relative to activity of CGS-27023 (74+/-2) at 25 mg/kg. po; type: functional
[26] = In vivo inhibitory activity against Matrix metalloprotease enzyme by dialysis implant assay, value are relative to activity of CGS-27023 (73+/-4) at 25 mg/kg. po; type: functional
[27] = In vivo inhibitory activity against Matrix metalloprotease enzyme by dialysis implant assay, value is relative to activity of CGS-27023 (62+/-5) at 25 mg/kg. po; type: functional

T1 sequence (P78536 whole entry, the tested form may be a part): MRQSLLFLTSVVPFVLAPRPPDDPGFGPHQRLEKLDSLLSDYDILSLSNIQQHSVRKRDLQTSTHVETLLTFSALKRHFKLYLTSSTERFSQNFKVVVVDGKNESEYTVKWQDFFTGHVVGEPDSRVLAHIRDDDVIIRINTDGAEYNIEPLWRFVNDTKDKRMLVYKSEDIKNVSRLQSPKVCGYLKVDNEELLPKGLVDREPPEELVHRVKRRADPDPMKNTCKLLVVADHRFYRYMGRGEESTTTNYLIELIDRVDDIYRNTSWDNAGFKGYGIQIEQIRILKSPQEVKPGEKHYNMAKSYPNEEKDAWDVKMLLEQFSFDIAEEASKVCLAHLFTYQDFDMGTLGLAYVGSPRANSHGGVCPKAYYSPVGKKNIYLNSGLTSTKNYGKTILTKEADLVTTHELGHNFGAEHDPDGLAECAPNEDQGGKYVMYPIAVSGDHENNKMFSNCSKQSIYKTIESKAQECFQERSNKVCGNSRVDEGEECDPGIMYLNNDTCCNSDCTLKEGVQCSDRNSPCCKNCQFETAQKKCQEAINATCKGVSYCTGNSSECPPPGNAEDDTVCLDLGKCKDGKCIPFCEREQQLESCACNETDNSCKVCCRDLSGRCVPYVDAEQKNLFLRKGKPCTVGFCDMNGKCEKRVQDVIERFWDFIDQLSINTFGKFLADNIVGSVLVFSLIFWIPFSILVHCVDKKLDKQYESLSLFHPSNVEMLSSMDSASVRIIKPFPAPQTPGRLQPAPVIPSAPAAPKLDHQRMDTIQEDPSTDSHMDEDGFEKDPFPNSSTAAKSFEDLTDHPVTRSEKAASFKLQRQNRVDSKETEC
Chain of Matrix metalloproteinase-9 (P14780 whole entry): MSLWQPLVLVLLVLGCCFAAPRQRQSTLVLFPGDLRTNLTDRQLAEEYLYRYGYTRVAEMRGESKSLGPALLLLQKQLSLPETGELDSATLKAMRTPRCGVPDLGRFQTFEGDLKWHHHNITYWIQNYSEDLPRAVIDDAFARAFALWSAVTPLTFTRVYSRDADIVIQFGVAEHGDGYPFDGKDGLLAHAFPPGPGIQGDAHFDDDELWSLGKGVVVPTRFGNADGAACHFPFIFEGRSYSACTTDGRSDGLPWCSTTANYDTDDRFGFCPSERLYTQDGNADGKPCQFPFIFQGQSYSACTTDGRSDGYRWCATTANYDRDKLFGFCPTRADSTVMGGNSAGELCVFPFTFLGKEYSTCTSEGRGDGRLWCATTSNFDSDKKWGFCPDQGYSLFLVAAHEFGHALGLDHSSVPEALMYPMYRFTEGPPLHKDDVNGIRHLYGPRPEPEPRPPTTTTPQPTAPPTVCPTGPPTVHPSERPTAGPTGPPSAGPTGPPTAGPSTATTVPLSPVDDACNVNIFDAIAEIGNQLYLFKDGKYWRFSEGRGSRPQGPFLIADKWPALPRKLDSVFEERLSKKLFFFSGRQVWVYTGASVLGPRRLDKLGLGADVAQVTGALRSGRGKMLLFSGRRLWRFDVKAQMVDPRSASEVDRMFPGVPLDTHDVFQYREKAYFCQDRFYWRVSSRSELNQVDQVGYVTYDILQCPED

Compound: CCCCN1CCC(C(=O)NO)(S(=O)(=O)c2ccc(OC)cc2)CC1
- inhibition [1]: 15%
- inhibition in vivo at 25 mg/kg [2]: 56%
- inhibition [3]: 56%

Compound: COc1ccc(S(=O)(=O)C2(C(=O)NO)CCN(Cc3ccc(-c4ccccn4)cc3)CC2)cc1
- inhibition in vivo at 25 mg/kg [4]: 78%
- IC50 [5]: 6 nM

Compound: COc1ccc(S(=O)(=O)C2(C(=O)NO)CCN(CCCOc3ccccc3)CC2)cc1
- inhibition [1]: 50%
- IC50 (Collagenase 3): 4 nM
- inhibition in vivo at 25 mg/kg [6]: 28%

Compound: CCCCOc1ccc(S(=O)(=O)C2(C(=O)NO)CCN(Cc3cccc(OC)c3)CC2)cc1
- IC50 [5]: 3 nM
- inhibition in vivo at 25 mg/kg [7]: 82%

Compound: CCCCOc1ccc(S(=O)(=O)C2(C(=O)NO)CCN(Cc3ccc(Cl)c(Cl)c3)CC2)cc1
- inhibition [1]: 57%
- inhibition in vivo at 25 mg/kg [4]: 14%
- IC50 (Collagenase 3): 5 nM
- IC50 [5]: 20 nM

Compound: CCCCOc1ccc(S(=O)(=O)C2(C(=O)NO)CCN(CCOc3ccccc3)CC2)cc1
- inhibition in vivo at 25 mg/kg [8]: 29%
- IC50 [5]: 5 nM

Compound: O=C(NO)C1(CS(=O)(=O)c2ccc(Oc3ccc(Cl)cc3)cc2)CCOCC1 [CTS-1027]
- IC50 (Interstitial collagenase): 233 nM
- IC50 [9]: 176 nM
- gross pathology score at 25 mg/kg (Oryctolagus cuniculus): 7.9 score
- inhibition in vivo at 5 mg/kg (Rattus norvegicus): 20%

Compound: COc1ccc(S(=O)(=O)C2(C(=O)NO)CCN(Cc3ccc(-c4ccccc4)cc3)CC2)cc1
- IC50 (Interstitial collagenase): 1330 nM
- inhibition in vivo at 25 mg/kg [10]: 29%
- IC50 (Collagenase 3): 3 nM
- IC50 [5]: 13 nM
- IC50 [9]: 610 nM

Compound: COc1ccc(S(=O)(=O)C2(C(=O)NO)CCN(Cc3ccc(Cl)c(Cl)c3)CC2)cc1
- inhibition in vivo at 25 mg/kg [11]: 47%
- IC50 (Collagenase 3): 2 nM
- IC50 [5]: 6 nM

Compound: COc1ccc(S(=O)(=O)C2(C(=O)NO)CCN(Cc3ccc(Br)cc3)CC2)cc1
- inhibition [1]: 71%
- inhibition in vivo at 25 mg/kg [11]: 51%
- IC50 (Collagenase 3): 2 nM
- IC50 [5]: 10 nM

Compound: CCCCOc1ccc(S(=O)(=O)C2(C(=O)NO)CCN(CC)CC2)cc1
- inhibition [1]: 51%
- IC50 (Collagenase 3): 2 nM
- inhibition in vivo at 10 mg/kg [12]: 34%
- inhibition in vivo at 25 mg/kg [13]: 64%

Compound: COc1ccc(S(=O)(=O)C2(C(=O)NO)CCN(CCOc3ccccc3)CC2)cc1
- inhibition in vivo at 25 mg/kg [8]: 6%
- IC50 (Collagenase 3): 3 nM
- IC50 [5]: 26 nM

Compound: COc1ccc(S(=O)(=O)C2(C(=O)NO)CCN(Cc3ccc(OCCN4CCCCC4)cc3)CC2)cc1
- inhibition in vivo at 25 mg/kg [14]: 53%
- inhibition in vivo at 25 mg/kg [15]: 56%
- IC50 (Collagenase 3): 3 nM
- IC50 [5]: 3 nM

Compound: CCCCOc1ccc(S(=O)(=O)C2(C(=O)NO)CCOCC2)cc1
- IC50 (Interstitial collagenase): 1380 nM
- IC50 (Collagenase 3): 1.4 nM
- IC50 [5]: 9.2 nM
- IC50 [9]: 177 nM

Compound: COc1ccc(S(=O)(=O)C2(C(=O)NO)CCN(Cc3ccc(F)cc3)CC2)cc1
- inhibition in vivo at 25 mg/kg [2]: 83%
- IC50 (Collagenase 3): 2 nM
- IC50 [5]: 16 nM

Compound: CCN1CCC(C(=O)NO)(S(=O)(=O)c2ccc(Oc3ccc(Cl)cc3)cc2)CC1
- IC50 (Collagenase 3): 1 nM
- IC50 [5]: 1 nM
- inhibition in vivo at 25 mg/kg [16]: 90%
- inhibition in vivo at 10 mg/kg [17]: 75%

Compound: CC(C)CCOc1ccc(S(=O)(=O)C2(C(=O)NO)CCN(Cc3ccccc3)CC2)cc1
- inhibition in vivo at 25 mg/kg [4]: 80%
- inhibition in vivo at 10 mg/kg [18]: 34%
- IC50 (Collagenase 3): 2 nM
- IC50 [5]: 4 nM

Compound: COc1ccc(S(=O)(=O)C2(C(=O)NO)CCN(Cc3ccc4ccccc4c3)CC2)cc1
- inhibition in vivo at 25 mg/kg [11]: 62%
- inhibition in vivo at 25 mg/kg [19]: 14%

Compound: CCCCOc1ccc(S(=O)(=O)C2(C(=O)NO)CCN(Cc3ccc(OCCN4CCCCC4)cc3)CC2)cc1
- inhibition in vivo at 10 mg/kg [20]: 67%
- inhibition in vivo at 5 mg/kg [21]: 56%
- inhibition in vivo at 25 mg/kg [22]: 98%
- inhibition in vivo at 5 mg/kg [23]: 33%

Compound: COc1ccc(S(=O)(=O)C2(C(=O)NO)CCN(CC=C(C)C)CC2)cc1
- inhibition [1]: 49%
- inhibition in vivo at 25 mg/kg [10]: 57%

Compound: COc1ccc(S(=O)(=O)C2(C(=O)NO)CCN(Cc3ccccc3)CC2)cc1
- IC50 [5]: 10 nM

Compound: COc1ccc(S(=O)(=O)C2(C(=O)NO)CCN(Cc3cccc(OC)c3)CC2)cc1
- inhibition in vivo at 25 mg/kg [24]: 70%
- IC50 [5]: 9 nM

Compound: COc1ccc(S(=O)(=O)C2(C(=O)NO)CCN(C3CCCCCCC3)CC2)cc1
- inhibition in vivo at 25 mg/kg [25]: 71%
- inhibition [1]: 22%

Compound: COc1ccc(CN2CCC(C(=O)NO)(S(=O)(=O)c3ccc(Oc4ccc(Cl)cc4)cc3)CC2)cc1
- inhibition in vivo at 25 mg/kg [26]: 93%
- IC50 (Interstitial collagenase): 490 nM
- IC50 [9]: 492 nM

Compound: COc1ccc(S(=O)(=O)C2(C(=O)NO)CCN(CCc3ccccc3)CC2)cc1
- IC50 (Collagenase 3): 9 nM
- inhibition in vivo at 25 mg/kg [27]: 68%

Compound: COc1ccc(CCN2CCC(C(=O)NO)(S(=O)(=O)c3ccc(OC)cc3)CC2)cc1
- inhibition [1]: 53%
- IC50 (Collagenase 3): 2 nM
- inhibition in vivo at 25 mg/kg [27]: 48%

Compound: O=C(NO)C1(S(=O)(=O)c2ccc(Oc3ccc(Cl)cc3)cc2)CCNCC1
- IC50 (Interstitial collagenase): 1260 nM
- IC50 (Collagenase 3): 2 nM
- IC50 [5]: 2 nM
- IC50 [9]: 848 nM

Compound: COc1ccc(S(=O)(=O)C2(C(=O)NO)CCN(C(C)(C)C)CC2)cc1
- inhibition [1]: 9%
- inhibition [3]: 59%

Compound: Cc1ccc(CN2CCC(C(=O)NO)(S(=O)(=O)c3ccc(OCc4ccc(Cl)cc4)cc3)CC2)cc1
- IC50 (Collagenase 3): 6 nM
